Measured values collected from several papers.
Protocols differ between the studies behind these lines.
ST14: Suppressor of tumorigenicity 14 protein (ST14, Homo sapiens, UniProt Q9Y5Y6)
CDK2 with cyclin A2: Cyclin-dependent kinase 2, with cyclin A2 (CDK2, Homo sapiens, UniProt P24941)

Structure (SMILES)	target	observed	mode	method	concentration	measurement	result
N=C(N)NCCC[C@H](NC(=O)[C@@H](NC(=O)[C@H](Cc1cscn1)NC(=O)CCc1ccccc1)C1CCCCC1)C(=O)c1nc2ccccc2s1	ST14	enzyme activity	inhibitor	–	0.1 µM	remaining activity	32%
C=CC(=O)N1CCC(COCC(=O)N2CCN(c3nc(-c4cnc(N)nc4C(F)F)nc(N4CCOC[C@@H]4C)n3)CC2)CC1	ALK tyrosine kinase receptor (ALK, Homo sapiens, UniProt Q9UM73, L1196M)	binding	–	competition with immobilised ligand	1 µM	remaining binding	77%
COc1cc(-c2cncc3c2CN(C)Cc2cc(N4CCNCC4)ccc2-3)cc(OC)c1OC	Serine/threonine-protein kinase D3 (PRKD3, Homo sapiens, UniProt O94806)	enzyme activity	inhibitor	–	1 µM	remaining activity	92%
Cc1cc([C@@H](C)Nc2ccccc2C(=O)O)c2nc(N3CCC(F)(F)CC3)c(C#N)c(=O)n2c1	Angiopoietin-1 receptor (TEK, Homo sapiens, UniProt Q02763)	binding	–	competition with immobilised ligand	10 µM	remaining binding	100%
CNC(=O)c1cc(Oc2ccc(NC(=O)Nc3ccc(Cl)c(C(F)(F)F)c3)cc2)ccn1	CDK2 with cyclin A2	enzyme activity	inhibitor	–	20 nM	inhibition	43.1%
CNc1ncc2c(/C=C/C(=O)N3CCC(OC)CC3)nn(Cc3cccc(C(F)(F)F)c3)c2n1	Serine/threonine-protein kinase VRK1 (VRK1, Homo sapiens, UniProt Q99986)	enzyme activity	inhibitor	radiometric	1 µM	remaining activity	100%
N=C(N)NCCC[C@H](NC(=O)[C@H](CCC1CCCCC1)NC(=O)[C@H](Cc1cscn1)NC(=O)CCc1ccccc1)C(=O)c1nc2ccccc2s1	ST14	enzyme activity	inhibitor	–	0.1 µM	remaining activity	5%
CC(=O)Nc1c(N)nc(SCC(=O)NN)[nH]c1=O	CDK2 with cyclin A2	enzyme activity	inhibitor	–	1 µM	inhibition	73%
CC(C)(C)[C@H](NC(=O)[C@H](Cc1cscn1)NC(=O)CCc1ccccc1)C(=O)N[C@@H](CCCNC(=N)N)C(=O)c1nc2ccccc2s1	ST14	enzyme activity	inhibitor	–	0.1 µM	remaining activity	89%
CC(=O)Nc1c(N)nc(SCC(=O)N/N=C/c2ccc([N+](=O)[O-])cc2)[nH]c1=O	CDK2 with cyclin A2	enzyme activity	inhibitor	–	200 pM	inhibition	1.89%
